Experimental findings from ChEMBL document CHEMBL1135862, “Bioactive 4-substituted-6-methyl-2-pyrones with promising cytotoxicity against A2780 and K562 cell lines” (Bioorg Med Chem Lett, 2002) are described below.

The structures appear in SMILES notation.

Assay [1] relates to Bacillus subtilis. Put plainly: Antimicrobial activity against Bacillus subtilis after 96h incubation. It counts as functional. The procedure, abridged: (§1)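 Agar diffusion on cellulose disks loaded with 200 µg compound each. Bacteria read after 96 h, yeasts after 48 h. Activity is recorded as the radius in mm, or percent, of the inhibition zone. Squalestatin S1 (200 µg/disk) served as control in the yeast assay.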

Assay [2] has as its system Escherichia coli. Put plainly: Antimicrobial activity against the Escherichia coli after 96 hr incubation. Also on record: concentration or dose not given beside the values. It counts as functional. Put shortly: as §1
Assay [3] has as its system Staphylococcus aureus. Put plainly: Antimicrobial activity against Staphylococcus aureus after 96h incubation. It counts as functional. The procedure, abridged: as §1
The subject of assay [4] is Schizosaccharomyces pombe. Put plainly: (§2) Antimicrobial activity against Schizosaccharomyces pombe after 48 hr incubation. It counts as functional. More on the design: concentration or dose not given beside the values. Put shortly: as §1
Assay [5] concerns Bacillus subtilis. Put plainly: Antimicrobial activity against Bacillus subtilis after 96 hr incubation. The assay is classed as functional. Also on record: concentration or dose not given beside the values. Put shortly: as §1
In assay [6] the test system is Saccharomyces cerevisiae. Put plainly: Antimicrobial activity against Saccharomyces cerevisiae after 48 hr incubation. The assay is classed as functional. The procedure, abridged: as §1
Assay [7] has as its system Saccharomyces cerevisiae. Put plainly: Compound was evaluated for anti fungal activity against Saccharomyces cerevisiae after 48 hr incubation. It counts as functional. Put shortly:
as §1

Assay [8] relates to Schizosaccharomyces pombe. The assay is described as §2. The assay is classed as functional. The procedure, abridged:
as §1

Assay [9] relates to Staphylococcus aureus. Put plainly: The compound was evaluated for anti microbial activity against Staphylococcus aureus after 96 hr incubation. The assay is classed as functional. Also on record: concentration or dose not given beside the values. Put shortly: as §1
For assay [10], the system named is Escherichia coli. Kind of assay: Antimicrobial activity against Escherichia coli after 96h incubation. The assay is classed as functional. The procedure, abridged:
as §1

The subject of assay [11] is A2780. Kind of assay: Inhibitory concentration in vitro for cytotoxic activity against A 2780 human ovarian carcinoma cells. It counts as functional, cell-based. Put shortly:
(§3)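 MTT assay in 96-well plates, seeding 400–1000 cells/well. Cells recover 24 h, then drug in medium is added, three wells per dose. Incubate 5 days at 37 °C in 5% CO₂. Add MTT (3 mg/mL) for 3 h, dissolve formazan in DMSO, read at 540 nm minus 620 nm. Percent growth inhibition per dose comes from duplicate experiments, reported as mean and SD; IC50 is derived from these.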

Assay [12] deals with Candida albicans. Put plainly: Anti fungal activity against Candida albicans after 48 hr incubation. The assay is classed as functional. Also on record: concentration or dose not given beside the values. Put shortly:
as §1

Assay [13] concerns K562. Kind of assay: Inhibitory concentration in vitro for cytotoxic activity against K 562 human chronic myelogenous leukemia cells. It counts as functional, cell-based. Put shortly: as §3
Assay [14] deals with Candida albicans. Kind of assay: Antimicrobial activity against Candida albicans after 48 hr incubation. The assay is classed as functional. The procedure, abridged: as §1
For assay [15], the system named is Schizosaccharomyces pombe. Kind of assay: The compound was evaluated for antimicrobial activity against Schizosaccharomyces pombe after 48 hr incubation. It counts as functional. Put shortly:
as §1

On to `C#Cc1cc(C)oc(=O)c1`, for which the Inhibition in assay [1] was 17 mm; in assay [2] it was 18.2%; in [3], 30 mm; in assay [4] it was 45.5%; in assay [5] it was 19.3%; in assay [6], 40 mm. Besides, the Inhibition is given as 45.4% in assay [7]; 40 mm in [8]; 34.1% in assay [9]; 16 mm in assay [10]; 40.9% in [12]; 36 mm in assay [14]. Further, the IC50 (in general, the concentration needed to halve the response being measured) in assay [11] came to 3.1 µM; in assay [13] it was 2 µM.
On to `CCc1cc(C)oc(=O)c1`, for which the Inhibition in assay [1] was 0 mm; in [2] it was 23.8%; in [3] it was 0 mm; in assay [6], 0 mm; in [15], 0 radii mm-1; in assay [10], 21 mm. The same compound had an Inhibition in [14] of 0 mm. Also, the IC50 in [11] and in [13] was above 50 µM each time.
Regarding `CCCCCC#Cc1cc(C)oc(=O)c1`, the Inhibition in assay [1] was 19 mm; in assay [2] it was 21.6%; in assay [3] it was 21 mm; in assay [4], 56.8%; in assay [5], 21.6%; in assay [6], 0 mm. In addition, the Inhibition in assay [8] was determined as 50 mm; in [9], 23.9%; in assay [10], 19 mm; in assay [12], 25%; in assay [14] it was 22 mm. Besides, the half-inhibitory concentration (IC50) stood at 2.9 µM in assay [11] and 11.1 µM in assay [13].
Take `Cc1cc(C#CCOC2CCCCO2)cc(=O)o1` (configuration not stated): the Inhibition in assay [1] is on record as 20 mm; in assay [2] it was 19.3%; in [3], 30 mm; in assay [4], 20.5%; in assay [5], 22.7%; in [6], 0 mm. Also, the Inhibition came to 18 mm in assay [8]; 34.1% in assay [9]; 17 mm in [10]; 14.8% in [12]; 13 mm in [14]. Also, the values for the IC50 in assay [11] and in [13] were 2.1 µM and 4 µM, respectively.
Consider `CCCC#Cc1cc(C)oc(=O)c1`, for which the Inhibition was found to be 18 mm in assay [1]; 25% in [2]; 21 mm in assay [3]; 32.9% in [4]; 20.5% in [5]; 0 mm in assay [6]. The Inhibition in assay [8] came out at 29 mm; in [9], 23.9%; in assay [10] it was 22 mm; in [12], 12.5%; in assay [14] it was 11 mm. For the same compound, the values for the IC50 in assay [11] and in [13] were 4.8 µM and 17.8 µM, respectively.
For the compound `CCCCCCCc1cc(C)oc(=O)c1`, the Inhibition in assay [1] came to 16 mm; in assay [2] it was 19.3%; in [3], 14 mm; in [5] it was 18.2%; in assay [6], 5 mm; in assay [15], 34.1%. Also, the Inhibition was determined as 5.7% in assay [7]; 30 mm in [8]; 15.9% in assay [9]; 17 mm in [10]; 18.2% in [12]; 16 mm in assay [14]. The IC50 in assay [11] was found to be 41.8 µM; in assay [13], 28.7 µM.
As for `CCCCC/C=C/c1cc(C)oc(=O)c1`, the Inhibition in assay [1] was 18 mm; in [2] it was 20.5%; in assay [3] it was 17 mm; in assay [4] it was 38.6%; in assay [5], 20.5%; in assay [6], 0 mm. Moreover, the Inhibition is on record as 34 mm in assay [8]; 19.3% in assay [9]; 18 mm in assay [10]; 23.9% in assay [12]; 21 mm in assay [14]. Also, the IC50 in [11] and in assay [13] was above 50 µM throughout.
As for `CCCCCC/C=C/c1cc(C)oc(=O)c1`, the Inhibition in assay [1] is 18 mm; in [2], 22.7%; in [3], 18 mm; in assay [4], 32.9%; in assay [5], 20.5%; in [6], 0 mm. Further, the Inhibition in assay [8] is recorded as 29 mm; in [9], 20.5%; in [10], 20 mm; in [12] it was 22.7%; in assay [14] it was 20 mm. The half-maximal inhibitory concentration (IC50) in assay [11] and in assay [13] was above 50 µM in each case.
